Diaph act CS = compounds boosting diaphorase resazurin reduction – biochemical, uHTS, resorufin fluorescence, counter-screen for diaphorase-coupled primary assays, primary screen; Diaphorase/resazurin coupled assay, 16 min; active compounds read high; 1 = vehicle wells, 0 = NADH-free wells; activation factor at 20 µM; 190,000 compounds, 0.005% hits; AID 1229, 2008;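 active means diaphorase activity raised at least twofold by the compound at 20 µM; inactive means activation factor below 2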
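Test system: Clostridium kluyveri diaphorase, purified enzyme. Buffer or medium: 50 mM HEPES pH 7.4 buffer plus MgCl2 and Tween 20. Also added: 0.114 mM NADH and 0.1 mM resazurin, final amounts. Dosing: compound 20 µM once, DMSO 1%. Schedule: 16 min enzyme reaction, ambient temperature. Detection: fluorescence of resorufin, 544 nm excitation, 590 nm emission.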
G6PDH counter = L. mesenteroides G6PDH inhibitors, counter-screen for G6PDH-coupled screening assays, biochemical, Leuconostoc mesenteroides enzyme | glucose-6-phosphate dehydrogenase [Leuconostoc mesenteroides] | inhibition, % at 5 µM | Purified L. mesenteroides G6PDH, diaphorase/resazurin coupled fluorescence, 45 min | 200,000 compounds, 0.12% hits
WT yeast gro inh = growth inhibition of WT strain, primary screen, mitochondrial fusion inhibitor project, WT and mutant strains, chemical genetic; mitochondrial fusion phenotypic screen; 190,000 compounds, 2.1% hits; AID 1362, 2008; inhibition, % at 10 µM; in the data active means inhibition above about 58%; tested in S. cerevisiae
L major viab = Leishmania major promastigote growth inhibition, primary screen; 200,000 compounds, 9% hits; inhibition, % at 10 µM; AID 1063, 2008; Leishmania major promastigotes, resazurin fluorescence viability;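 further: promastigotes grown with compound for 44 hours at 28 °C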
Diaphorase inh = diaphorase inhibitors and chemical oxidizers, primary screen, counter-screen for diaphorase-coupled primary assays, biochemical, uHTS, resorufin fluorescence; diaphorase resazurin-to-resorufin fluorescence, NADH, 16 min; bacterial (C. kluyveri) enzyme, not human; inhibition, % at 20 µM; 190,000 compounds, 0.69% hits;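 active means primary screen inhibition at 20 µM above a set limit, cut at about 50% in these data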;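 further: plate controls were DMSO with full reaction for no effect and wells lacking NADH for full effect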
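System: Bacterial diaphorase enzyme (C. kluyveri) | Incubation: 16-min room-temperature incubation before reading | Benchmarks: No-NADH positive control and DMSO neutral control | Measured by: Resorufin fluorescence 544/590 nm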
* marks the source's active call; other numbers are inactive results. Compounds with a hit are over-represented: about 11% of the library has one in this group of screens. Unless noted, no stated cut-off is given here; in the data, active means inhibition above about 50%; inactive means the rest.

Screening COc1ccccc1N1CCN(C(=O)c2c(-c3ccccc3Cl)noc2C)CC1 returned Diaph act CS 0.9, G6PDH counter 4, WT yeast gro inh 30, L major viab 8 and Diaphorase inh 7.
CN(C)CCCNCCCNC(=O)/C=N/O was read as Diaph act CS 0.9, G6PDH counter 3, WT yeast gro inh 12, L major viab 1 and Diaphorase inh 11.
Cc1ccc(C(=O)N/N=C/c2cccc(OC(=O)/C=C/c3ccco3)c2)cn1 was read as Diaph act CS 1.1, G6PDH counter 8, WT yeast gro inh -9, L major viab -3 and Diaphorase inh -7.
CC1=C(C(=O)OC2CCCC2)C(c2ccc(C)o2)C2=C(CC(c3cccs3)CC2=O)N1 (centres undefined) was read as Diaph act CS 0.8, G6PDH counter 11, WT yeast gro inh 15, L major viab 83* and Diaphorase inh 19.
Screening Cc1cc(-c2ccccc2)nc2cc(C(=O)N(Cc3ccccc3)Cc3ccccc3)nn12 returned Diaph act CS 0.7, G6PDH counter -2, WT yeast gro inh 75*, L major viab 53* and Diaphorase inh 26.
For O=C(COC(=O)Cc1ccc(Cl)cc1Cl)NCCC1=CCCCC1 the results were Diaph act CS 0.8, G6PDH counter 7, WT yeast gro inh -9, L major viab 54* and Diaphorase inh 21.
O=c1[nH]c(Nc2ccc3c(c2)OCCO3)nnc1Cc1ccc(Cl)cc1 was read as Diaph act CS 1, G6PDH counter -8, WT yeast gro inh -14, L major viab -9 and Diaphorase inh 5.
For Cc1ccc(C(Sc2ccccc2)C(Cn2cncn2)C(=O)c2ccccc2)cc1 (centres undefined) the results were Diaph act CS 1, G6PDH counter 0, WT yeast gro inh 25, L major viab 15 and Diaphorase inh -3.
CNS(=O)(=O)c1ccc(N2CCCC2)c([N+](=O)[O-])c1 was read as Diaph act CS 0.9, G6PDH counter 4, WT yeast gro inh -14, L major viab -2 and Diaphorase inh 10.
Screening Cc1ccc(CN2CCN(CCCn3cccn3)CC2CCO)cc1 (centres undefined) returned Diaph act CS 0.8, G6PDH counter 5, WT yeast gro inh 12, L major viab 10 and Diaphorase inh 16.
Screening COc1ccc(OC)c(NC(=O)c2ccc(CSc3nnc(C)s3)cc2)c1 returned Diaph act CS 0.7, G6PDH counter 3, WT yeast gro inh 32, L major viab -5 and Diaphorase inh 27.
`CC1=C(CCN2CCN(C3CCCC3)C(CCO)C2)C(C)(C)CCC1` (centres undefined) gave Diaph act CS 1, G6PDH counter 23, WT yeast gro inh 13, L major viab 83* and Diaphorase inh 2.
For CCOC(=O)N1CCC(NC(=O)c2ccc3c(c2)sc2nc(-c4ccc(OC)cc4)cn23)CC1 the results were Diaph act CS 0.9, G6PDH counter 6, WT yeast gro inh 8, L major viab 0 and Diaphorase inh 13.
For Cc1cc(-n2c(C)cc(C(=O)CN3C(=O)NC4(CCCC4)C3=O)c2C)no1 the results were Diaph act CS 0.8, G6PDH counter -22, WT yeast gro inh -3, L major viab 5 and Diaphorase inh 19.
CN(C)CCNc1ccc(-c2nn(C)c(=O)c3ccccc23)cc1[N+](=O)[O-] was read as Diaph act CS 0.9, G6PDH counter 6, WT yeast gro inh -2, L major viab 90* and Diaphorase inh 8.
Screening CCOc1ccc(NC(=O)CSc2nnc(CNC(=O)c3ccco3)o2)cc1 returned Diaph act CS 0.9, G6PDH counter 4, WT yeast gro inh -7, L major viab -6 and Diaphorase inh 15.
Screening CCS(=O)(=O)c1ccc(O)c(NC(=O)c2cc(OC)c(OC)c(OC)c2)c1 returned Diaph act CS 0.9, G6PDH counter 7, WT yeast gro inh 19, L major viab 1 and Diaphorase inh 7.
O=C(NCc1ccc(F)cc1)c1cnc(-c2ccccn2)nc1C(F)(F)F was read as Diaph act CS 0.8, G6PDH counter 1, WT yeast gro inh 12, L major viab -2 and Diaphorase inh 15.
`CCn1c(NCc2ccccc2NS(=O)(=O)c2ccc(C)cc2)nc2ccccc21` gave Diaph act CS 0.8, G6PDH counter 14, WT yeast gro inh 12, L major viab 72* and Diaphorase inh 16.
CCCc1nc2c(c(=O)c3ccccc3n2C)c(=O)n1-c1ccc(F)cc1 was read as Diaph act CS 0.2, G6PDH counter 1, WT yeast gro inh -10, L major viab 27 and Diaphorase inh 78*.
Screening Cc1cc(C)c(NC(=O)CS(=O)CC(=O)NC2CCCc3ccccc32)c(C)c1 (centres undefined) returned Diaph act CS 0.9, G6PDH counter -1, WT yeast gro inh 5, L major viab 1 and Diaphorase inh 6.
CCCC(=O)NC(=S)Nc1ccc(N2CCOCC2)c(Cl)c1 was read as Diaph act CS 0.8, G6PDH counter -1, WT yeast gro inh 16, L major viab 60* and Diaphorase inh 16.
`Cc1ccccc1NC(=O)N(CCc1nc2ccccc2[nH]1)Cc1ccccc1` gave Diaph act CS 0.9, G6PDH counter 2, WT yeast gro inh 5, L major viab 58* and Diaphorase inh 8.
`Cc1ccc2nc(-c3cccc(NC(=O)c4ccco4)c3)[nH]c2c1` gave Diaph act CS 0.9, G6PDH counter -48, WT yeast gro inh 13, L major viab 49 and Diaphorase inh 8.
O=S(=O)(NC1CCCCC1)c1ccc(Cl)nc1 was read as Diaph act CS 1, G6PDH counter -1, WT yeast gro inh 0, L major viab 0 and Diaphorase inh -5.
Screening CCN(CC)S(=O)(=O)c1ccc2[nH]cc(C(=O)NCCC3=CCCCC3)c(=O)c2c1 returned Diaph act CS 0.8, G6PDH counter 14, WT yeast gro inh -7, L major viab 81* and Diaphorase inh 16.
For Cc1cc2nc(CCN(Cc3cccnc3)C(=S)Nc3ccccc3)[nH]c2cc1C the results were Diaph act CS 1, G6PDH counter -39, WT yeast gro inh 10, L major viab 91* and Diaphorase inh 3.
For Cc1cc(C)c(S(=O)(=O)N2CCC(C(=O)NCc3ccc(Cl)cc3Cl)CC2)c(C)c1 the results were Diaph act CS 0.9, G6PDH counter 1, WT yeast gro inh 75*, L major viab 6 and Diaphorase inh 15.
For COc1ccc(OC)c(S(=O)(=O)N2CCc3ccccc32)c1 the results were Diaph act CS 0.9, G6PDH counter -8, WT yeast gro inh 7, L major viab 95* and Diaphorase inh 7.
`Cc1cc(C)cc(Nc2nc3c(S(=O)(=O)c4ccccc4)nnn3c3ccccc23)c1` gave Diaph act CS 1, G6PDH counter 1, WT yeast gro inh 3, L major viab 50 and Diaphorase inh 5.
